Measured values reported in ChEMBL document CHEMBL5154796, “Chemical synthesis and pharmacological properties of heparin pentasaccharide analogues” (Eur J Med Chem, 2022).
pIC50: −log10 of the molar value. Calls of active or inactive are those of the source. The calls are words filed in the database; no cut-off is given here.

Legend:
[1] = Half life in Sprague-Dawley rat at 100 nmol/kg, sc; type: ADME; conditions: in vivo
Summary of the method: (§1)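 Plasma level read from anti-FXa activity against a standard curve built by spiking pooled rat platelet-poor plasma with graded compound. Noncompartmental analysis; n = 4-6, mean ± SEM.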

Plasma [2] = test: Anticoagulant activity in human platelet poor plasma assessed as inhibition of thrombin generation incubated for 3 mins by calibrated automated thrombogram analysis; type: functional, cell-free; conditions: 0.05 h
Summary of the method: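 Thrombin generation triggered in human platelet-poor plasma by a phospholipid/tissue factor reagent, monitored by calibrated automated thrombogram with readings every 15 s. Total thrombin taken as area under the thrombin-time curve; IC50 from dose-response. Triplicate.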

[3] = Clearance in Sprague-Dawley rat at 100 nmol/kg, sc; type: ADME; conditions: in vivo; summary of the method: as §1
Rattus norvegicus [4] = test: Antithrombotic activity in Sprague-Dawley rat model of blood stasis-induced venous thrombosis assessed as inhibition of thrombosis rate at 100 nmol/kg, sc measured after 1 hr relative to control; type: functional
Summary of the method: (§2)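 Male SD rats given 100 nmol/kg s.c.; at 1 or 3 h, anesthetized with 10% chloral hydrate ([…]). Vena cava loosely ligated, collaterals tied, 2% rabbit thromboplastin given i.v., stasis 20 s later and held 20 min. Thrombus removed, dried 24 h at 50 °C, weighed; inhibition versus saline group; n = 6, mean ± SEM.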

[5] = Cmax in Sprague-Dawley rat at 100 nmol/kg, sc; type: ADME; design: dose 100 nmol/kg, route sc; conditions: in vivo; summary of the method: as §1
[6] = Tmax in Sprague-Dawley rat at 100 nmol/kg, sc; type: ADME; conditions: in vivo; summary of the method: as §1
Rattus norvegicus [7] = test: Antithrombotic activity in Sprague-Dawley rat model of blood stasis-induced venous thrombosis assessed as inhibition of thrombosis rate at 30 nmol/kg, sc measured after 2 hrs relative to control; type: functional
Summary of the method: (§3)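 Stasis/thromboplastin vena cava model in male SD rats 2 h after s.c. dosing at 30, 100 or 300 nmol/kg. Thrombus dried 24 h at 50 °C and weighed, then expressed as % of mean thrombus mass in the saline group (100% = no inhibition); n = 8-10, mean ± SEM.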

Plasma [8] = test: Anticoagulant activity in human plasma assessed as prolongation of prothrombin time by measuring concentration required to double PT incubated for 3 mins by coagulometer analysis; type: functional; conditions: dose 128 µg/ml, 0.05 h
[9] = AUC (0 to 32 hrs) in Sprague-Dawley rat at 100 nmol/kg, sc measured after 32 hrs; type: ADME, organism-based; design: time 32 hrs, dose 100 nmol/kg, route sc; conditions: in vivo; summary of the method: as §1
Rattus norvegicus [10] = test: Antithrombotic activity in Sprague-Dawley rat model of blood stasis-induced venous thrombosis assessed as inhibition of thrombosis rate at 100 nmol/kg, sc measured after 1 hr; type: functional, organism-based; summary of the method: as §2
Rattus norvegicus [11] = test: Antithrombotic activity in Sprague-Dawley rat model of blood stasis-induced venous thrombosis assessed as inhibition of thrombosis rate at 100 nmol/kg, sc measured after 2 hrs relative to control; type: functional; summary of the method: as §3
Plasma [12] = test: Anticoagulant activity in human plasma assessed as prolongation of activated partial thromboplastin time by measuring concentration required to double APTT incubated for 3 mins by coagulometer analysis; type: functional; conditions: 0.05 h
Summary of the method: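 Standard human plasma (45 µL) plus sample (5 µL), 2 min at 37 °C, then APTT reagent for 3 min, then CaCl2; clotting time read on a coagulometer. Clotting time versus concentration fitted linearly; EC2.0 is the concentration doubling clotting time. Run in duplicate.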

[13] = Volume of distribution in Sprague-Dawley rat at 100 nmol/kg, sc; type: ADME; conditions: in vivo; summary of the method: as §1
Plasma [14] = test: Anticoagulant activity in human plasma assessed as prolongation of thrombin time by measuring concentration required to double TT incubated for 3 mins by coagulometer analysis; type: functional; conditions: 0.05 h
[15] = AUC (0 to infinity) in Sprague-Dawley rat at 100 nmol/kg, sc; type: ADME; design: time infinity, dose 100 nmol/kg, route sc; conditions: in vivo; for AUC(0-inf): Sprague-Dawley, 100 nmol/kg; summary of the method: as §1
Rattus norvegicus [16] = test: Antithrombotic activity in Sprague-Dawley rat model of blood stasis-induced venous thrombosis assessed as inhibition of thrombosis rate at 300 nmol/kg, sc measured after 2 hrs relative to control; type: functional; summary of the method: as §3
Coagulation factor X [17] = target: T1, Coagulation factor X (Homo sapiens, UniProt P00742); test: Inhibition of coagulation factor Xa (unknown origin) using chromogenic substrate incubated for 7 min in presence of antithrombin by absorbance based assay
Coagulation factor X [18] = target: T1, Coagulation factor X; test: Inhibition of heparin binding to factor 10a using chromogenic substrate incubated for 7 min by absorbance based assay
Rattus norvegicus [19] = test: Antithrombotic activity in Sprague-Dawley rat model of blood stasis-induced venous thrombosis assessed as inhibition of thrombosis rate at 100 nmol/kg, sc measured after 3 hrs; type: functional, organism-based; summary of the method: as §2
Mus musculus = test: Antithrombotic activity in mouse model of tail-bleeding assessed as increase in blood loss at 2000 nmol/kg, sc; type: functional, organism-based
Summary of the method: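 Mouse tail-cut bleeding: 2000 nmol/kg s.c., tail cut 1.5 h after dosing, blood loss measured in µL; normal saline negative control; n ≥ 6, mean ± SEM, one-way ANOVA.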

T1 sequence (P00742 41-179 limits assumed): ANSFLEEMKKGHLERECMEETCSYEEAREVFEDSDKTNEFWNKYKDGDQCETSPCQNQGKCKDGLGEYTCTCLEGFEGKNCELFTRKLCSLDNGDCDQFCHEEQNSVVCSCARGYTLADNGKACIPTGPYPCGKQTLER
T1 sequence (P00742 235-488 limits assumed): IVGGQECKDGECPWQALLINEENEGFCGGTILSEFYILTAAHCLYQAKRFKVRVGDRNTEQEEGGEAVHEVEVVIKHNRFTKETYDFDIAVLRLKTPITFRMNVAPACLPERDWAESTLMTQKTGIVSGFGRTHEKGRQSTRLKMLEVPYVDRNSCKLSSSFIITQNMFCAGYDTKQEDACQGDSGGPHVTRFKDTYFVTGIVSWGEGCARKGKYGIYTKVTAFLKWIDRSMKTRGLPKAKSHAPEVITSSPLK

Compound | half-life [1] | pIC50 (Plasma [2]) | CL/F [3] | inhibition in vivo at 0.1 µmol/kg (Rattus norvegicus [4]) | Cmax [5] | Tmax [6] | inhibition in vivo at 0.03 µmol/kg (Rattus norvegicus [7]) | EC (Plasma [8]) | AUC(0-t) at 32 h [9] | inhibition (Rattus norvegicus [10]) | inhibition (Rattus norvegicus [11]) | EC (Plasma [12]) | Vd [13] | 2TT (Plasma [14]) | AUC(0-inf) [15] | inhibition in vivo at 0.3 µmol/kg (Rattus norvegicus [16]) | pIC50 (Coagulation factor X [17]) | pIC50 (Coagulation factor X [18]) | inhibition (Rattus norvegicus [19]) | inhibition (Rattus norvegicus [16]) | further results
CO[C@H]1O[C@H](COS(=O)(=O)[O-])[C@@H](O[C@@H]2O[C@@H](C(=O)[O-])[C@@H](O[C@H]3O[C@H](COS(=O)(=O)[O-])[C@@H](O[C@@H]4O[C@H](C(=O)[O-])[C@@H](O[C@H]5O[C@H](COS(=O)(=O)[O-])[C@@H](O)[C@H](O)[C@H]5NS(=O)(=O)[O-])[C@H](O)[C@H]4O)[C@H](OS(=O)(=O)[O-])[C@H]3NS(=O)(=O)[O-])[C@H](O)[C@H]2OS(=O)(=O)[O-])[C@H](O)[C@H]1NS(=O)(=O)[O-].[Na+].[Na+].[Na+].[Na+].[Na+].[Na+].[Na+].[Na+].[Na+].[Na+] [FONDAPARINUX SODIUM] | 1.2 h | 4.84 | 3.98 mL/min/kg | 55.7% | 519 ng/mL | 0.6 h | < 15% | >128 µg/mL | 1070 ng·h/mL | Active | Active | 51.2 µM | 0.097 L/kg | >128 µg/mL | 1120 ng·h/mL | 59.3% | 7.00 | 5.72 |  |  | 
CO[C@H]1O[C@H](COS(=O)(=O)[O-])[C@@H](O[C@@H]2O[C@@H](C(=O)[O-])[C@@H](O[C@H]3O[C@H](COS(=O)(=O)[O-])[C@@H](O[C@@H]4O[C@H](C(=O)[O-])[C@@H](O[C@H]5O[C@H](COS(=O)(=O)[O-])[C@@H](OC)[C@H](OS(=O)(=O)[O-])[C@H]5OS(=O)(=O)[O-])[C@H](OC)[C@H]4OC(C)=O)[C@H](OS(=O)(=O)[O-])[C@H]3OS(=O)(=O)[O-])[C@H](OC)[C@H]2OS(=O)(=O)[O-])[C@H](OS(=O)(=O)[O-])[C@H]1OS(=O)(=O)[O-].[Na+].[Na+].[Na+].[Na+].[Na+].[Na+].[Na+].[Na+].[Na+].[Na+].[Na+].[Na+] | 15.1 h | 4.83 | 0.283 mL/min/kg |  | 1140 ng/mL | 2 h | 33.2% | >128 µg/mL | 12800 ng·h/mL |  | Active | 32.47 µM | 0.136 L/kg | >128 µg/mL | 15100 ng·h/mL |  | 7.05 | 5.95 | Active | Active | Activity (Mus musculus): Active
CO[C@H]1O[C@H](COS(=O)(=O)[O-])[C@@H](O[C@@H]2O[C@@H](C(=O)[O-])[C@@H](O[C@H]3O[C@H](COS(=O)(=O)[O-])[C@@H](O[C@@H]4O[C@H](C(=O)[O-])[C@@H](O[C@H]5O[C@H](COS(=O)(=O)[O-])[C@@H](O)[C@H](OC)[C@H]5OS(=O)(=O)[O-])[C@H](OC)[C@H]4O)[C@H](OS(=O)(=O)[O-])[C@H]3OS(=O)(=O)[O-])[C@H](OC)[C@H]2OS(=O)(=O)[O-])[C@H](OS(=O)(=O)[O-])[C@H]1OS(=O)(=O)[O-].[Na+].[Na+].[Na+].[Na+].[Na+].[Na+].[Na+].[Na+].[Na+].[Na+].[Na+] | 6.2 h | 4.90 | 0.35 mL/min/kg | 56.9% | 2020 ng/mL | 1.5 h | 48.6% | >128 µg/mL | 14200 ng·h/mL |  |  | 48.78 µM | 0.131 L/kg | >128 µg/mL | 15500 ng·h/mL | 89.5% | 6.97 | 6.10 | Active |  | inhibition in vivo at 0.1 µmol/kg (Rattus norvegicus [11]): > 70%
CO[C@H]1O[C@H](COS(=O)(=O)[O-])[C@@H](O[C@@H]2O[C@@H](C(=O)[O-])[C@@H](O[C@H]3O[C@H](COS(=O)(=O)[O-])[C@@H](O[C@@H]4O[C@H](C(=O)[O-])[C@@H](O[C@H]5O[C@H](COS(=O)(=O)[O-])[C@@H](O)[C@H](O)[C@H]5OS(=O)(=O)[O-])[C@H](OC)[C@H]4O)[C@H](OS(=O)(=O)[O-])[C@H]3OS(=O)(=O)[O-])[C@H](OC)[C@H]2OS(=O)(=O)[O-])[C@H](OS(=O)(=O)[O-])[C@H]1OS(=O)(=O)[O-].[Na+].[Na+].[Na+].[Na+].[Na+].[Na+].[Na+].[Na+].[Na+].[Na+].[Na+] | 6.1 h | 4.91 |  | 77.8% | 2040 ng/mL | 2 h | < 15% | >128 µg/mL | 17600 ng·h/mL |  |  | 40.83 µM | 0.058 L/kg | >128 µg/mL |  | 93.1% | 6.85 | 6.14 |  |  | inhibition in vivo at 0.1 µmol/kg (Rattus norvegicus [11]): > 70%; AUC [15]: 19053.2 ng·h/mL
CO[C@H]1O[C@H](COS(=O)(=O)[O-])[C@@H](O[C@@H]2O[C@@H](C(=O)[O-])[C@@H](O[C@H]3O[C@H](COS(=O)(=O)[O-])[C@@H](O[C@@H]4O[C@H](C(=O)[O-])[C@@H](O[C@H]5O[C@H](COS(=O)(=O)[O-])[C@@H](O)[C@H](OS(=O)(=O)[O-])[C@H]5OS(=O)(=O)[O-])[C@H](OC)[C@H]4O)[C@H](OS(=O)(=O)[O-])[C@H]3OS(=O)(=O)[O-])[C@H](OC)[C@H]2OS(=O)(=O)[O-])[C@H](OS(=O)(=O)[O-])[C@H]1OS(=O)(=O)[O-].[Na+].[Na+].[Na+].[Na+].[Na+].[Na+].[Na+].[Na+].[Na+].[Na+].[Na+].[Na+] | 4.8 h | 4.91 | 0.633 mL/min/kg |  | 1250 ng/mL | 1 h | 39.5% | >128 µg/mL | 6350 ng·h/mL | Active | Active | 33.05 µM | 0.183 L/kg | >128 µg/mL | 6750 ng·h/mL |  | 7.02 | 6.11 |  | Active | 
